Data as given in ChEMBL document CHEMBL1141879, “Alkylamino derivatives of 4-aminomethylpyridine as inhibitors of copper-containing amine oxidases” (J Med Chem, 2005).

Columns and labels:
[1] = biological target: T1, Peroxisomal primary amine oxidase (Pichia angusta, UniProt P12807); assay: (§1) Inhibition of beta-phenylethylamine binding to Hansenula polymorpha amine oxidase; design: species or system Ogataea angusta
T1 sequence (P12807 whole entry): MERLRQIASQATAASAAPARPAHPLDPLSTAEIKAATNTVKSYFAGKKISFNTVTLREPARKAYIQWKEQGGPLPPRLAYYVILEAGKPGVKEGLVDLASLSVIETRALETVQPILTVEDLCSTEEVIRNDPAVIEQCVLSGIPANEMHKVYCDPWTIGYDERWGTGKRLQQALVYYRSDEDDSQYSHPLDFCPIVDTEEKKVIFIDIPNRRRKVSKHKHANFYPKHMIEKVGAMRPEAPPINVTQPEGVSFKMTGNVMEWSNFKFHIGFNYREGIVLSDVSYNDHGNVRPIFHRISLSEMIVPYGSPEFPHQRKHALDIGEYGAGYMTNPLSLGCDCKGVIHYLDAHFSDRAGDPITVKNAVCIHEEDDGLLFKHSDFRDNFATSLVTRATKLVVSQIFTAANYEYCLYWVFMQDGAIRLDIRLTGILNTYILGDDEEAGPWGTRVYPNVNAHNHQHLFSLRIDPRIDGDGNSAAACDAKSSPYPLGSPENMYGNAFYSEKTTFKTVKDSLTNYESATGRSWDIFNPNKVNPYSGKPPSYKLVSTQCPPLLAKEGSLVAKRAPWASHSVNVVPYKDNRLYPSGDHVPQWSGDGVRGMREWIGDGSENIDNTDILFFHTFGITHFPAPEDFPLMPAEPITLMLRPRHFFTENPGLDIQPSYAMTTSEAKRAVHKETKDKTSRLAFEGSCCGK

Primary amine oxidase [2] = biological target: T2, Primary amine oxidase (Pisum sativum, UniProt Q43077); assay: Inhibition of putrescine binding to Pea seedling amine oxidase; design: species or system Lathyrus oleraceus
T2 sequence (Q43077 whole entry): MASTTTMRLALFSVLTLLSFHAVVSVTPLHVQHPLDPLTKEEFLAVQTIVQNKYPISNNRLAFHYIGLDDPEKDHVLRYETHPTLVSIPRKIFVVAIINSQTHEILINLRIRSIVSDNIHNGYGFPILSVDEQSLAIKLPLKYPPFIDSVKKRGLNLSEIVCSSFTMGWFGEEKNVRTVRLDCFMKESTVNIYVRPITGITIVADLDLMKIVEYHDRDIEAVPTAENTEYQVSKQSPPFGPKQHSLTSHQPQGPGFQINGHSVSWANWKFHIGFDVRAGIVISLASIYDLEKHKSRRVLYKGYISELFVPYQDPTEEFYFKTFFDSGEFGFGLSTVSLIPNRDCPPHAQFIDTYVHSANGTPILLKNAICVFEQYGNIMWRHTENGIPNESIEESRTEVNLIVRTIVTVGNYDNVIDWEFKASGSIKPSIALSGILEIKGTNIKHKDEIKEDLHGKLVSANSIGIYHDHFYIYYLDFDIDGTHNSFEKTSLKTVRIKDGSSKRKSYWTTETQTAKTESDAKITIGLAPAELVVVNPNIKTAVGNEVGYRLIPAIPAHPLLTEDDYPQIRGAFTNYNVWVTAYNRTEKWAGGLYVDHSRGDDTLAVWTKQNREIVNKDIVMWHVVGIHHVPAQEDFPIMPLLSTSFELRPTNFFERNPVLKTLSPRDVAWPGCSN
Outline: (§2)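 Enzyme sources: BAO from commercial porcine serum; DAO porcine kidney enzyme; PSAO from homogenate of 8-day-old pea seedlings in 0.1 M phosphate pH 7.4, cleared by two centrifugations. Substrate at saturating 1 mM (benzylamine for BAO, putrescine for DAO/PSAO). Activity read as H2O2 production by 4-aminoantipyrine method. IC50 from five inhibitor concentrations, each in duplicate, averaged.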

[3] = biological target: T3, Amine oxidase [flavin-containing] B (Rattus norvegicus, UniProt P19643); assay: Inhibitory concentration for rat liver Monoamine oxidase B using beta-phenylethylamine
T3 sequence (P19643 whole entry): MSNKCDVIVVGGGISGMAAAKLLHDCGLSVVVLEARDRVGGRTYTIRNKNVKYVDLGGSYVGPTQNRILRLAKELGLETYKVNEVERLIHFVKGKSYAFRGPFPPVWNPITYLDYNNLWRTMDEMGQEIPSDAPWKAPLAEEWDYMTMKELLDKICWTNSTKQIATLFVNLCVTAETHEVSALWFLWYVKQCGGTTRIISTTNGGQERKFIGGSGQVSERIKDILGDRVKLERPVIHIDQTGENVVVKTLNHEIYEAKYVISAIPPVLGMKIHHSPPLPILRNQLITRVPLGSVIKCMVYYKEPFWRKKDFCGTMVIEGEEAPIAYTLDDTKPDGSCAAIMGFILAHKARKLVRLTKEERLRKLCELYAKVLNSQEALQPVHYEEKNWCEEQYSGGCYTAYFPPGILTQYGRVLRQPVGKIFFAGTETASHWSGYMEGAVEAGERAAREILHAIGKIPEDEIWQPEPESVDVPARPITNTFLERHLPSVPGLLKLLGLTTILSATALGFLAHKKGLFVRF

[4] = biological target: T4, Amine oxidase [flavin-containing] A (Rattus norvegicus, UniProt P21396); assay: Inhibitory concentration for rat liver Monoamine oxidase A using 5-hydroxytryptamine
T4 sequence (P21396 whole entry): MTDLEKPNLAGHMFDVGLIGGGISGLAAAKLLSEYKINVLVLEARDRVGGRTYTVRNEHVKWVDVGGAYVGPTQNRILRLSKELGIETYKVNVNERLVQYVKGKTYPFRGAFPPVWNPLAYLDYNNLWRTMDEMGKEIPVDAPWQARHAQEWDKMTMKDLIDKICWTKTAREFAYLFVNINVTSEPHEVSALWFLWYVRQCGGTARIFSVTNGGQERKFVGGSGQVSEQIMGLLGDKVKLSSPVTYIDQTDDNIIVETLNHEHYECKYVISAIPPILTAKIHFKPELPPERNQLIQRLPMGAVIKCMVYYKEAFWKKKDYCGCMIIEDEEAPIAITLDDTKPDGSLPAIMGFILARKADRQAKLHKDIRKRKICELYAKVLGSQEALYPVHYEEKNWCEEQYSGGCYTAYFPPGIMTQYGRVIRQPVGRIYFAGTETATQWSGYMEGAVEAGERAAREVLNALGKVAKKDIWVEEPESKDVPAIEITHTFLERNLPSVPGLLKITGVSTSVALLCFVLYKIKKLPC

[5] = Intraperitoneal lethal dose was measured in Mus musculus; format: ADME; settings: ip
Outline: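 Acute toxicity was tested in Swiss white Mus musculus. Five scaled doses were given intraperitoneally, 10 animals per dose.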

[6] = biological target: T1, Peroxisomal primary amine oxidase; assay: Inhibition of phenylethylamine binding to Hansenula polymorpha amine oxidase
Outline: (§3)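 Enzyme: HPAO from Hansenula polymorpha NCYC-495 grown 24 h with glucose, 1 µM CuSO4 and methylamine, then homogenized in 0.1 M phosphate pH 7.4 and centrifuged. Substrate beta-phenylethylamine at saturating 1 mM. IC50 means from five inhibitor concentrations tested in duplicate.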

Primary amine oxidase [7] = biological target: T2, Primary amine oxidase; assay: Inhibition of putrescine binding to pea seedling amine oxidase; design: species or system Lathyrus oleraceus; outline: as §2
[8] = biological target: T1, Peroxisomal primary amine oxidase; assay: as §1; outline: as §3

IC50 [3] [µM] | IC50 [4] [µM] | Structure (SMILES) | IC50 [1] [µM] | IC50 (Primary amine oxidase [2]) [µM] | other results
1000 | 630 | CCOc1cncc(OCc2ccccc2)c1CN |  |  | 
> 1000 |  | CCSc1cncc(SCC)c1CN |  |  | 
> 170 | 420 | CNc1cnccc1CN |  |  | IC50 [6]: 53 µM; IC50 (Primary amine oxidase [7]): 710 nM
> 100 | 150 | NCc1ccncc1NC1CCCCCC1 | > 300 | 1000 | 
> 100 |  | CCNc1ccccc1CN |  | > 100 | IC50 [8]: 1.5 mM
> 100 | > 100 | NCc1ccncc1NC1CCCCC1 | > 1000 |  | 
> 2000 | > 2000 | NCc1ccncc1N |  |  | 
> 1000 |  | CC(C)(C)Sc1cncc(SC(C)(C)C)c1CN |  |  | 
20 | 10 | CCCNc1cncc(N(C)CCC)c1CN |  |  | 
> 170 | 170 | CNc1cncc(NC)c1CN |  |  | 
90 | > 100 | NCc1ccncc1NC1CC1 | > 1000 |  | 
2000 | 2200 | CC(C)Nc1cnccc1CN | > 1000 |  | 

More lines, now with the values behind:

Structure (SMILES) | IC50 [3] [µM] | IC50 [4] [µM] | IC50 [1] [µM] | IC50 (Primary amine oxidase [2]) [µM] | other results
CNc1ccccc1CN | > 100 |  | 750 | > 100 | 
Cl.Cl.NCc1c(OCCCCO)cncc1OCCCCO |  |  |  |  | LD50 [5]: > 500 mg/kg
NCc1ccncc1N(C1CCCC1)C1CCCC1 | > 100 | > 100 | > 1000 |  | 
CCNc1cncc(N(C)CC)c1CN | 300 | 63 | 350 | 55 | 
NCc1ccncc1NC1CCCC1 | > 100 | > 100 | 700 |  | 
NCc1ccncc1NCC1CCCCC1 | 70 | 95 | 540 |  | 
CNc1cncc(N(C)C)c1CN | 250 | 44 | 100 | 17 | 
Cl.Cl.NCc1c(OCCO)cncc1OCCO.O.O.O | > 1000 | > 1600 |  |  | LD [5]: > 600 mg/kg
CCOc1cncc(OCC)c1CN.Cl.Cl | > 1000 | > 1600 | > 1000 | 330 | LD50 [5]: 342 mg/kg
CCNc1cnccc1CN | > 170 | 300 | 87 | 9.3 | 
